From ChEMBL document CHEMBL4152308, “Synthesis and biological evaluation of novel 2-oxo-1,2-dihydroquinoline-4-carboxamide derivatives for the treatment of esophageal squamous cell carcinoma” (Eur J Med Chem, 2018)
The source made the active and inactive calls. No cut-off for these calls is given here.

Key:
KYSE-410 [1] = assay: Inhibition of autophagy in human KYSE410 cells assessed as decrease in bafilomycin-induced LC3B level at 10 uM treated at 1 hr post proteasome inhibitor MG132 treatment measured after 24 hrs by Western blot analysis; assay type: functional, cell-based
In short: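 KYSE410 cells pretreated 1 h with 10 µM MG132 (proteasome inhibitor), then compound at 10 µM for 24 h. Lysis in RIPA with protease inhibitors, BCA quantification, equal protein on 15% SDS-PAGE, PVDF transfer. Anti-LC3B overnight at 4 °C, anti-rabbit secondary, GAPDH as loading reference.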

KYSE-70 cell line [2] = assay: Inhibition of colony formation in human KYSE-70 cells at >3 uM after 7 days by crystal violet staining based assay; assay type: functional, cell-based
In short: (§1)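 Seeding at 250 cells/well in 96-well plates, attached 24 h, then serial compound dilutions added at 37 °C. Culture continued 7 days until colonies formed. Colonies washed, stained with 2% crystal violet for 1 h, then rinsed thoroughly with water.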

KYSE-410 [3] = assay: Cell cycle arrest in human KYSE410 cells assessed as accumulation at G2 phase at 5 uM after 24 to 48 hrs by propidium iodide staining based flow cytometry (reference value: 12.2%); assay type: functional
KYSE-410 [4] = assay: Inhibition of colony formation in human KYSE410 cells at >3 uM after 7 days by crystal violet staining based assay; assay type: functional, cell-based; in short: as §1
KYSE-410 [5] = assay: Cell cycle arrest in human KYSE410 cells assessed as accumulation at G1 phase at 1 uM after 24 to 48 hrs by propidium iodide staining based flow cytometry (reference value: 65.4%); assay type: functional
MIA PaCa-2 [6] = assay: Inhibition of autophagy in human MIAPaCa2 cells assessed as decrease in bafilomycin-induced LC3B level at 1 to 10 uM after 24 hrs by Western blot analysis; assay type: functional, cell-based
In short: (§2)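 Cells treated 24 h at indicated concentrations, with bafilomycin for induced-LC3B readouts. Lysis in RIPA with protease inhibitors, BCA protein assay, samples heated 5 min at 100 °C. Equal protein run on 15% SDS-PAGE, transferred to PVDF. Anti-LC3B primary overnight at 4 °C, GAPDH as loading control, anti-rabbit secondary, TBST washes.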

KYSE-410 [7] = assay: Antiproliferative activity against human KYSE410 cells after 72 hrs by MTT assay; assay type: functional, cell-based; conditions: KYSE-410, 72 h
In short: (§3)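 Cells grown as monolayers at 37 °C, 5% CO2, mycoplasma-checked, in exponential phase. Cells seeded in 96-well plates, 24 h attachment, then compound added for 72 h. MTT 0.3 mg/mL for 3 h at 37 °C, DMSO solubilization, absorbance at 570 nm. Inhibition = (1 − A/C) × 100%. IC50 from log(concentration) vs % inhibition plot; triplicate wells, SD from ≥3 independent experiments.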

SK-OV-3 = assay: Antiproliferative activity against human SKOV3 cells after 72 hrs by MTT assay; assay type: functional, cell-based; conditions: SK-OV-3, 72 h; in short: as §3
KYSE-410 [8] = assay: Cell cycle arrest in human KYSE410 cells assessed as accumulation at S phase at 5 uM after 24 to 48 hrs by propidium iodide staining based flow cytometry (reference value: 22.3%); assay type: functional
OVCAR-8 = assay: Antiproliferative activity against human OVCAR8 cells after 72 hrs by MTT assay; assay type: functional, cell-based; conditions: OVCAR-8, 72 h; in short: as §3
KYSE-410 [9] = assay: Cell cycle arrest in human KYSE410 cells assessed as accumulation at G1 phase at 5 uM after 24 to 48 hrs by propidium iodide staining based flow cytometry (reference value: 65.4%); assay type: functional
KYSE-70 cell line [10] = assay: Antiproliferative activity against human KYSE-70 cells after 72 hrs by MTT assay; assay type: functional, cell-based; conditions: KYSE-70, 72 h; in short: as §3
MIA PaCa-2 [11] = assay: Antiproliferative activity against human MIAPaCa2 cells after 72 hrs by MTT assay; assay type: functional, cell-based; conditions: MIA PaCa-2, 72 h; in short: as §3
KYSE-410 [12] = assay: Inhibition of autophagy in human KYSE410 cells assessed as decrease in bafilomycin-induced LC3B level at 1 to 10 uM after 24 hrs by Western blot analysis; assay type: functional, cell-based; in short: as §2
KYSE-410 [13] = assay: Inhibition of autophagy in human KYSE410 cells assessed as decrease in bafilomycin-induced LC3B level after 24 hrs by Western blot analysis; assay type: functional, cell-based; in short: as §2
KYSE-410 [14] = assay: Cell cycle arrest in human KYSE410 cells assessed as accumulation at S phase at 1 uM after 24 to 48 hrs by propidium iodide staining based flow cytometry (reference value: 22.3%); assay type: functional
KYSE-410 [15] = assay: Cell cycle arrest in human KYSE410 cells assessed as accumulation at G2 phase at 1 uM after 24 to 48 hrs by propidium iodide staining based flow cytometry (reference value: 12.2%); assay type: functional

For `O=C(Nc1cc(F)cc(F)c1)c1cc(=O)[nH]c2cc(Br)ccc12`, the inhibition (KYSE-410 [1]) was “inactive”, the inhibition (KYSE-70 cell line [2]) was “Active” and the Activity (KYSE-410 [3]) was 19.8%. For the same compound, the inhibition (KYSE-410 [4]) was “Active”, the Activity (KYSE-410 [5]) was 64.2% and the inhibition (MIA PaCa-2 [6]) was “Active”. The IC50 (KYSE-410 [7]) was 11.2 µM, the IC50 (SK-OV-3) was 10.8 µM and the Activity (KYSE-410 [8]) was 23%. The IC50 (OVCAR-8) was 12.1 µM, the Activity (KYSE-410 [9]) was 57.2% and the IC50 (KYSE-70 cell line [10]) was 10.7 µM. For the same compound, the IC50 (MIA PaCa-2 [11]) was 7.8 µM, the inhibition (KYSE-410 [12]) was “Active” and the inhibition (KYSE-410 [13]) was “Dose-dependent effect”. The Activity (KYSE-410 [14]) was 21.2% and the Activity (KYSE-410 [15]) was 14.6%.
